This note sets out measurements from ChEMBL document CHEMBL1165913, “Repairing faulty genes by aminoglycosides: development of new derivatives of geneticin (G418) with enhanced suppression of diseases-causing nonsense mutations” (Bioorg Med Chem, 2010).

The inhibition is the relative decrease from the control value, in per cent. Usually pIC50 stands for the IC50 on a negative log10 scale, so that one unit is a factor of ten. As usually defined, the MIC is the smallest concentration in the dilution series that meets the test's criterion for growth inhibition.

pIC50: −log10 of the molar value. Values after ≈ are worked out from the molar mass of the structure shown. Active and inactive are the calls of the source.

Data set [1] deals with Ribosome. Put plainly: Induction of ribosome to readthrough in-frame renilla/firefly TGA codon transfected in rabbit reticulocyte at 200 to 600 uM after 16 hrs dual-luciferase reporter gene assay. The settings on record: Oryctolagus cuniculus. Format: subcellular. (In general: Reporter assays use an easily measured gene product as a stand-in for the process of interest.)
Data set [2] concerns Ribosome. As to the kind of experiment: Induction of ribosome to readthrough in-frame renilla/firefly TGA codon transfected in rabbit reticulocyte at 5 to 20 uM after 16 hrs dual-luciferase reporter gene assay. Format: subcellular. Particulars: Oryctolagus cuniculus.
The subject of data set [3] is Ribosome. Put plainly: Induction of ribosome to readthrough in-frame UGA codon of renilla/firefly PCDH15 R245X nonsense mutant gene transfected in rabbit reticulocyte assessed as reduction in overall translation at 5 to 20 uM […] dual-luciferase reporter gene assay. Format: subcellular. The settings on record: Oryctolagus cuniculus.
Data set [4] deals with Ribosome. Put plainly: Induction of ribosome to readthrough in-frame UGA codon of renilla/firefly CFTR G542X nonsense mutant gene transfected in rabbit reticulocyte assessed as reduction in overall translation at 5 to 20 uM […] dual-luciferase reporter gene assay. The settings on record: Oryctolagus cuniculus. Format: subcellular.
Data set [5] has as its system Ribosome. Put plainly: Induction of ribosome to readthrough in-frame UGA codon of renilla/firefly CFTR W1282X nonsense mutant gene transfected in rabbit reticulocyte assessed as reduction in overall translation at 5 to 20 uM […] dual-luciferase reporter gene assay. Format: subcellular. The settings on record: Oryctolagus cuniculus.
The test system of data set [6] is Ribosome. Put plainly: Induction of ribosome to readthrough in-frame UGA codon associated with renilla/firefly dystrophin R3381X nonsense mutant gene transfected in rabbit reticulocyte assessed as reduction in overall translation at 5 to 20 uM […] dual-luciferase reporter gene assay. Format: subcellular. Particulars: Oryctolagus cuniculus.
In data set [7] the test system is Ribosome. Put plainly: Induction of ribosome to readthrough in-frame UAG codon of renilla/firefly IDUA Q70X nonsense mutant gene transfected in rabbit reticulocyte assessed as reduction in overall translation at 5 to 20 uM […] dual-luciferase reporter gene assay. Format: subcellular. The settings on record: Oryctolagus cuniculus.
Data set [8] in a line: (§1) Cytotoxicity against HEK293 cells after 48 hrs by XTT assay. Format: cell-based. The settings on record: human, HEK293 cells; read-out: LC50. The method in brief: (§2)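 HEK-293 cells seeded overnight at 5000 cells/well in DMEM with 10% FBS, 1% pen/strep and 1% glutamine. Medium then replaced with antibiotic-free medium, aminoglycoside added at a range of concentrations, and cells incubated 48 h. Read-out by O.D. on a plate reader. Viability is the ratio of living cells treated vs untreated. LC50 fitted from concentration–response curves of at least two independent experiments. Concentrations are given as free amine.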
For orientation: Tetrazolium dyes change colour on reduction, which living cells bring about.

Another data set deals with Bacterial 70S ribosome. As to the kind of experiment: Inhibition of ribosomal activity in Escherichia coli strain B assessed as inhibition of translation after 60 mins by coupled transcription/translation assay. Format: subcellular. The method in brief: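 E. coli S30 extract for circular DNA, with pBESTluc plasmid as template. Reactions containing varying aminoglycoside concentrations incubated at 37 °C for 60 min, chilled on ice 5 min, then diluted in tris-phosphate buffer (25 mM, pH 7.8) with DTT, chelator, glycerol, Triton X-100 and BSA. Luciferase luminescence read immediately after reagent addition. IC50 fitted from at least two independent experiments.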

Data set [9] in a line: Inhibition of ribosomal activity in Spodoptera frugiperda Sf21 cells assessed as inhibition of translation after 60 mins by fluorescence assay. Format: subcellular, Ribosome.
A further data set relates to Escherichia coli. Put plainly: Antibacterial activity against Escherichia coli R477-100 by double-microdilution method. Format: functional. The method in brief: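 MIC by two-fold broth microdilution following NCCLS guidance; tested compound started at 384 µg/mL. Each run done in triplicate, with consistent results across three separate experiments.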
In general terms: In broth dilution the organism is exposed to a series of concentrations in liquid medium.

In another data set the test system is Bacillus subtilis. Put plainly: Antibacterial activity against Bacillus subtilis ATCC 6633 by double-microdilution method. Format: functional. The method in brief:
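MIC determined by double-microdilution per NCCLS against Gram-positive B. subtilis ATCC-6633, starting at 384 µg/mL of compound. Run in triplicate (footnote says duplicates); analogous results in three separate experiments.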

A short description of data set [10]: Ratio of gentamicin to compound antitranslational activity against prokaryotic ribosome-mediated translation. Format: subcellular.
A short description of data set [11]: Ratio of paromomycin to compound antitranslational activity against prokaryotic ribosome-mediated translation. Format: subcellular.
The subject of data set [12] is Ribosome. Put plainly: Induction of ribosome to readthrough in-frame UGA codon of renilla/firefly PCDH15 R3X nonsense mutant gene transfected in rabbit reticulocyte assessed as reduction in overall translation at 5 to 20 uM […] dual-luciferase reporter gene assay. Format: subcellular. The settings on record: Oryctolagus cuniculus.
Data set [13] in a line: Cytotoxicity against HDF after 72 hrs by XTT assay. The settings on record: human. Format: cell-based. The method in brief: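 Primary human dermal fibroblasts isolated from adult skin. Handled as in the HEK-293 protocol (overnight seeding, antibiotic-free medium, range of aminoglycoside concentrations), but exposed for 72 h. Viability is the ratio of treated to untreated living cells by O.D. LC50 fitted from concentration–response curves of at least two independent experiments.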

In data set [14] the test system is HEK293. Described as §1. Particulars: human, hek293, 48 h; read-out: LC50 (the source's name). Format: cell-based. The method in brief:
as §2

Data set [15] relates to Ribosome. As to the kind of experiment: Induction of ribosome to readthrough in-frame UGA codon of renilla/firefly PCDH15 R3X nonsense mutant gene transfected in HEK293 cells assessed as reduction in overall translation at 1 to 2 mM after 6 hrs dual-luciferase reporter gene assay. Format: subcellular. Particulars: Homo sapiens.
The test system of data set [16] is Ribosome. Put plainly: Induction of ribosome to readthrough in-frame UAG codon of renilla/firefly IDUA Q70X nonsense mutant gene transfected in HEK293 cells assessed as reduction in overall translation at 1 to 2 mM after 6 hrs dual-luciferase reporter gene assay. Format: subcellular. The settings on record: Homo sapiens.
For data set [17], the system named is Ribosome. As to the kind of experiment: Induction of ribosome to readthrough in-frame UGA codon of renilla/firefly CFTR W1282X nonsense mutant gene transfected in HEK293 cells assessed as reduction in overall translation at 1 to 2 mM after 6 hrs dual-luciferase reporter gene assay. Particulars: Homo sapiens. Format: subcellular.
The subject of data set [18] is HEK293. Put plainly: Ratio of geneticin to compound activity for induction of ribosome to readthrough in-frame UGA codon of renilla/firefly CFTR W1282X nonsense mutant gene transfected in HEK293 cells at 0.1 to 0.7 mM after 6 hrs dual-luciferase reporter gene assay. Particulars: Homo sapiens. Format: subcellular.
Data set [19] deals with HEK293. As to the kind of experiment: Ratio of compound LC50 to gentamicin LC50 for HEK293 cells. Particulars: human. Format: ADME, cell-based. The method in brief:
(§3)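 HEK-293 cells seeded 5000/well overnight in DMEM with 10% FBS, 1% pen/strep, 1% glutamine; medium replaced without antibiotics, aminoglycosides added at varying concentrations for 48 h; OD read on plate reader. Viability as living cells treated versus untreated; LC50 from concentration–response fits of at least two independent experiments; ratios relative to reference drug LC50.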

Data set [20] can be described thus: Ratio of compound LC50 to geneticin LC50 for HEK293 cells. Format: ADME, cell-based. The settings on record: human. The method in brief: as §3

Take `C[C@H](O)[C@H]1O[C@H](O[C@H]2[C@H](O)[C@@H](O)[C@H](N)C[C@@H]2N)[C@H](N)[C@@H](O)[C@@H]1O`: the result with Ribosome [1] and with Ribosome [2] was Active.
Take `NC[C@H]1O[C@@H](O[C@@H]2[C@@H](O)[C@H](N)C[C@H](N)[C@H]2O[C@H]2O[C@H](CO)[C@@H](O)[C@H](O)[C@H]2N)[C@H](O)[C@@H]1O`: the inhibition with Ribosome [3], with Ribosome [4], in the data set with Ribosome [5], in the data set on Ribosome [6], in the data set with Ribosome [7] and in the data set on Ribosome [12] was 10% in each case. Moreover, in data set [8], the CC50 at 48 h amounted to 21400 µM. Further, the pIC50 on Bacterial 70S ribosome was 6.34; in data set [9], 4.51. The MIC worked out at 790 µM (≈ 359 µg/mL) in the data set with Escherichia coli and 100 µM (≈ 45.4 µg/mL) in the data set with Bacillus subtilis. Also, the Ratio in [10] and in data set [11] was 10 in each case.
As for `CN[C@@H]1[C@@H](O)[C@@H](O[C@@H]2[C@@H](O)[C@H](O[C@H]3O[C@H]([C@@H](C)O)[C@@H](O)[C@H](O)[C@H]3N)[C@@H](N)C[C@H]2N)OC[C@]1(C)O` [GENETICIN], in data set [8], the CC50 at 48 h is 1300 µM. Besides, the CC50 at 72 h in data set [13] (HDF cells, read-out: LC50) is 2000 µM. Also, the pIC50 at Bacterial 70S ribosome was 8.05. In addition, the MIC against Escherichia coli was 9 µM (≈ 4.47 µg/mL); against Bacillus subtilis, below 1.25 µM.
For GENTAMICIN [listing 1 of 2 here], the CC50 was 2500 µM in the data set on HEK293 [14] and 3800 µM in [13] (hdf, 72 h, read-out: LC50 (the source's name)). Besides, the negative logarithm of the IC50 (pIC50) is 7.55 on Bacterial 70S ribosome and 4.21 in [9].
As for `C[C@H](O)[C@H]1O[C@H](O[C@H]2[C@H](O)[C@@H](O)[C@H](NC(=O)[C@@H](O)CCN)C[C@@H]2N)[C@H](N)[C@@H](O)[C@@H]1O`, the outcome in the data set with Ribosome [2] was Active.
As to `C[C@H](O)[C@H]1O[C@H](O[C@H]2[C@H](O[C@@H]3O[C@H](CN)[C@@H](O)[C@H]3O)[C@@H](O)[C@H](NC(=O)[C@@H](O)CCN)C[C@@H]2N)[C@H](N)[C@@H](O)[C@@H]1O`, the inhibition with Ribosome [3], with Ribosome [4], in the data set on Ribosome [5], in the data set on Ribosome [6], with Ribosome [7] and in the data set on Ribosome [12] was 50% in each case. In addition, the inhibition result with Ribosome [15], in the data set on Ribosome [16] and with Ribosome [17] was “Active” in each case. Besides, the Ratio with HEK293 [18] came out at 2; with HEK293 [19], 2.8. Besides, the CC50 at 48 h in [8] was determined as 7000 µM. Moreover, in data set [20], the selectivity ratio stood at 5. Moreover, the figures for the pIC50 (at Bacterial 70S ribosome; in [9]) were 6.01 and 5.55, respectively. Also, the MIC in the data set with Escherichia coli came to 556 µM (≈ 317 µg/mL); with Bacillus subtilis, 70 µM (≈ 39.9 µg/mL).
Consider GENTAMICIN [listing 2 of 2 here], for which the MIC against Escherichia coli was 6 µM; in the data set on Bacillus subtilis, below 0.75 µM.
For `C[C@H](O)[C@H]1O[C@H](O[C@H]2[C@H](O[C@@H]3O[C@H](CN)[C@@H](O)[C@H]3O)[C@@H](O)[C@H](N)C[C@@H]2N)[C@H](N)[C@@H](O)[C@@H]1O`, the inhibition in the data set with Ribosome [3], in the data set on Ribosome [4], in the data set on Ribosome [5], in the data set on Ribosome [6], in the data set on Ribosome [7] and in the data set with Ribosome [12] was 10% each time. Besides, the CC50 at 48 h in [8] came to 25800 µM. Further, at Bacterial 70S ribosome, the pIC50 was 5.95. Further, in the data set on Bacillus subtilis, the MIC came out at 42 µM (≈ 19.7 µg/mL).
Consider `NCC[C@H](O)C(=O)N[C@@H]1C[C@H](N)[C@@H](O[C@H]2O[C@H](CO)[C@@H](O)[C@H](O)[C@H]2N)[C@H](O)[C@H]1O`, for which the result in the data set on Ribosome [1] and in the data set with Ribosome [2] was Active.
On to `N[C@H]1[C@@H](O[C@H]2[C@H](O)[C@@H](O)[C@H](N)C[C@@H]2N)O[C@H](CO)[C@@H](O)[C@@H]1O`, for which the outcome in the data set with Ribosome [1] and in the data set on Ribosome [2] was Active.
For `NCC[C@H](O)C(=O)N[C@@H]1C[C@H](N)[C@@H](O[C@H]2O[C@H](CO)[C@@H](O)[C@H](O)[C@H]2N)[C@H](O[C@@H]2O[C@H](CN)[C@@H](O)[C@H]2O)[C@H]1O`, the inhibition in the data set on Ribosome [3], in the data set on Ribosome [4], with Ribosome [5], in the data set with Ribosome [6], in the data set on Ribosome [7] and with Ribosome [12] was 10% each time. In addition, the inhibition entry in the data set on Ribosome [15], with Ribosome [16] and in the data set with Ribosome [17] was “Active” throughout. In addition, the CC50 at 48 h in [8] was 6100 µM. Also, the negative-log IC50 (pIC50) was 6.80 at Bacterial 70S ribosome and 4.62 in data set [9]. Further, the results for the MIC against Escherichia coli and against Bacillus subtilis were 588 µM (≈ 327 µg/mL) and 70 µM (≈ 38.9 µg/mL), respectively. For the same compound, the Ratio in data set [10] and in data set [11] was 10 each time.
